Results on one molecule are retold here after ChEMBL document CHEMBL1765003, “Discovery of (1S,2R,3R)-2,3-dimethyl-2-phenyl-1-sulfamidocyclopropanecarboxylates: novel and highly selective aggrecanase inhibitors” (J Med Chem, 2011).

One series concerns the target Cytochrome P450 3A4 (Homo sapiens, UniProt P08684). Nature of the series: Inhibition of CYP3A4 at up to 50 uM. In kind it is ADME.
Series [1] has as its target Disintegrin and metalloproteinase domain-containing protein 17 (Homo sapiens, UniProt P78536). Nature of the series: Inhibition of human recombinant TACE after 60 mins by fluorescence plate reader. The essentials: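 rh-TACE at 80 ng/mL with 10 μM MCA-Pro-Leu-Ala-Gln-Ala-Val-Dpa-Arg-Ser-Ser-Ser-Arg-NH₂, in 100 mM Tris-HCl pH 7.5, 150 mM NaCl, 10 mM CaCl₂, 0.05% Brij-35. Inhibitor preincubated for 15 min at 25 °C. Fluorescence (ex 325/em 405 nm) read at 60 min. IC50 from three linear-range points; mean of ≥2.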

The target of the next series is T1, Interstitial collagenase (Homo sapiens, UniProt P03956).
T1 sequence (P03956 whole entry): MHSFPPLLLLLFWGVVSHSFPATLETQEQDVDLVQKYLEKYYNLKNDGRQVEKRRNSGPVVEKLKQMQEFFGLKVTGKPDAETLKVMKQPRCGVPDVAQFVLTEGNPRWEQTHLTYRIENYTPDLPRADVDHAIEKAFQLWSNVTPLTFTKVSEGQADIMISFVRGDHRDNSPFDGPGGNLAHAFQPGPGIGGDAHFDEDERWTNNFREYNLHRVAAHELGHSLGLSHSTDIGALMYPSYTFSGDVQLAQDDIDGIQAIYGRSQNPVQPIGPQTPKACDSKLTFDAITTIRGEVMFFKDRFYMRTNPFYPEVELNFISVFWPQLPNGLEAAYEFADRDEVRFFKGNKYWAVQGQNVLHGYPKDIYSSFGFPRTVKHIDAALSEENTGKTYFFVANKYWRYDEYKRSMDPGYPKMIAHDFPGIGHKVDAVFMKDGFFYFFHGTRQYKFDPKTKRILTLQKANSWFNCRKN
Nature of the series: Inhibition of human recombinant MMP1 after 60 mins by fluorescence plate reader. In a few lines: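 Recombinant human enzyme at 20 ng/mL with 10 μM MOCAc-Lys-Pro-Leu-Gly-Leu-A2pr(Dnp)-Ala-Arg-NH₂, in 100 mM Tris-HCl pH 7.5, 150 mM NaCl, 10 mM CaCl₂, 0.05% Brij-35. Enzyme pretreated with inhibitor for 15 min at 25 °C, then substrate added. Fluorescence (ex 325, em 405 nm) read at 60 min. IC50 taken from three points in the linear range; mean of ≥2 determinations.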

The next series deals with Cytochrome P450 2D6 (Homo sapiens, UniProt P10635). Nature of the series: Inhibition of CYP2D6 at up to 50 uM. In kind it is ADME.
Sequence of Cytochrome P450 2D6 (P10635 whole entry): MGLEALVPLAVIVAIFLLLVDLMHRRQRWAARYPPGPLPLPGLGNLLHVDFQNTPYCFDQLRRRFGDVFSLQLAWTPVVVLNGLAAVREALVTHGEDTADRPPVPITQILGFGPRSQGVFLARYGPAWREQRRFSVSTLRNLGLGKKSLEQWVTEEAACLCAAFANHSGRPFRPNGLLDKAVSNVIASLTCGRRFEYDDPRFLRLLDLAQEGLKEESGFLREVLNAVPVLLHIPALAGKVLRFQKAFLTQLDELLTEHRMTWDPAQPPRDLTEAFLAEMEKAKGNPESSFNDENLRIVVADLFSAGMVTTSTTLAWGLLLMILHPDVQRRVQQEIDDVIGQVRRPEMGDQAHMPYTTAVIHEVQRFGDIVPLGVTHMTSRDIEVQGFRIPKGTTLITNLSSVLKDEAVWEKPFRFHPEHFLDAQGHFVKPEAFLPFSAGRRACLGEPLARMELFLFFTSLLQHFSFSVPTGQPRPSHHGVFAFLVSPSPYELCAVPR
Another series concerns the target T2, Cytochrome P450 1A2 (Homo sapiens, UniProt P05177).
T2 sequence (P05177 whole entry): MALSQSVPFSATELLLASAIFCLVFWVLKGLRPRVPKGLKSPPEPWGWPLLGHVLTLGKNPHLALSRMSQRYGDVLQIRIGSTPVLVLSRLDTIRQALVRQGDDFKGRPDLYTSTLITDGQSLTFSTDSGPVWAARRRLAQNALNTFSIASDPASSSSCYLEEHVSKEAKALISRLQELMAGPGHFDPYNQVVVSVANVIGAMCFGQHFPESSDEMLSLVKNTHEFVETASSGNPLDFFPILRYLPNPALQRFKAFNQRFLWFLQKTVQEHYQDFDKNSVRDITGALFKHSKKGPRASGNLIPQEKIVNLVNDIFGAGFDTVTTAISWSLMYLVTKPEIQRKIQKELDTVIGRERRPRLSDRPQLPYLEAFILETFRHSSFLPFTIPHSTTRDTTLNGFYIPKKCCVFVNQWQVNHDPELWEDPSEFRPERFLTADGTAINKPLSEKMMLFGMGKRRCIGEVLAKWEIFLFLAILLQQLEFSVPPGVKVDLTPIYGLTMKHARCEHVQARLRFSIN
Nature of the series: Inhibition of CYP1A2 at up to 50 uM. It counts as ADME.

Series [2] is described as follows: Volume of distribution at steady state in Sprague-Dawley rat at 1 mg/kg, iv. Conditions: in vivo, read-out: Vdss; call rule not given here. Details: dose 1 mg/kg, route intravenous. It counts as ADME, organism-based. The essentials: (§1)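 Intravenous dose of 1 mg/kg. Blood sampled at 0.50, 1, 2, 4, 8 and 24 h. Plasma obtained by centrifugation at 10 000 rpm for 5 min and kept at −20 °C until analysis.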

Series [3] can be described thus: Clearance in Sprague-Dawley rat at 1 mg/kg, iv. It counts as ADME, organism-based. Details: dose 1 mg/kg, route intravenous. Particulars: in vivo. The essentials: as §1
Series [4] is described as follows: Half life in Sprague-Dawley rat at 10 mg/kg, po. Details: dose 10 mg/kg, route oral. It counts as ADME, organism-based. Conditions: in vivo.
Series [5] can be described thus: Cmax in Sprague-Dawley rat at 10 mg/kg, po. In kind it is ADME, organism-based. Details: dose 10 mg/kg, route oral. Particulars: in vivo.
A short description of series [6]: Oral bioavailability in Sprague-Dawley rat at 10 mg/kg. In kind it is ADME, organism-based. Conditions: Sprague-Dawley, in vivo.
The target of the next series is Stromelysin-1 (Homo sapiens, UniProt P08254). Nature of the series: Inhibition of human recombinant MMP3 after 60 mins by fluorescence plate reader. The essentials: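 rh-MMP-3 at 40 ng/mL with 10 μM MOCAc-Arg-Pro-Lys-Pro-Val-Glu-Nva-Trp-Arg-Lys(Dnp)-NH₂, in Tris-HCl pH 7.5/NaCl/CaCl₂/Brij-35 buffer. Inhibitor preincubated for 15 min at 25 °C. Fluorescence (ex 325/em 405 nm) read at 60 min. IC50 from three central linear points; at least two determinations averaged.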
Sequence of Stromelysin-1 (P08254 whole entry): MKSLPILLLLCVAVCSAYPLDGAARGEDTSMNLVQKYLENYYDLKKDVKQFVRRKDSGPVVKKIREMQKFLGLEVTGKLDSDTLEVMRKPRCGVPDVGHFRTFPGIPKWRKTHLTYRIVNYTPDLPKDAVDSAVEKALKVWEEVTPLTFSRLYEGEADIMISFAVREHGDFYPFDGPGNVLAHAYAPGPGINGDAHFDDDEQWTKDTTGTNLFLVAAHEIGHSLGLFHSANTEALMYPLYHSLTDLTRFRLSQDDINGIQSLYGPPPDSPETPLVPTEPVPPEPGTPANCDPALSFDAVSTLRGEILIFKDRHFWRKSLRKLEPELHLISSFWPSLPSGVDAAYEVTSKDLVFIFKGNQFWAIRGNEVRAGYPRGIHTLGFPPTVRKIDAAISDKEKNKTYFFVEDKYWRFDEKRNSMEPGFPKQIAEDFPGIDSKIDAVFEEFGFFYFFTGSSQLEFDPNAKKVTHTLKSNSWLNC

The next series addresses Collagenase 3 (Homo sapiens, UniProt P45452). Nature of the series: Inhibition of human recombinant MMP13 after 60 mins by fluorescence plate reader. In a few lines:
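rh-MMP-13 at 40 ng/mL with 5 μM 7-MCA-Pro-CHA-Gly-NVal-His-Ala-DPA, in Tris-HCl pH 7.5/NaCl/CaCl₂/0.05% Brij-35. Pretreatment with inhibitor for 15 min at 25 °C, then substrate started the reaction. Fluorescence (ex 325/em 405 nm) read at 60 min. IC50 from three central linear points, averaged over ≥2 determinations.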

Sequence of Disintegrin and metalloproteinase domain-containing protein 17 (P78536 whole entry, the tested form may be a part): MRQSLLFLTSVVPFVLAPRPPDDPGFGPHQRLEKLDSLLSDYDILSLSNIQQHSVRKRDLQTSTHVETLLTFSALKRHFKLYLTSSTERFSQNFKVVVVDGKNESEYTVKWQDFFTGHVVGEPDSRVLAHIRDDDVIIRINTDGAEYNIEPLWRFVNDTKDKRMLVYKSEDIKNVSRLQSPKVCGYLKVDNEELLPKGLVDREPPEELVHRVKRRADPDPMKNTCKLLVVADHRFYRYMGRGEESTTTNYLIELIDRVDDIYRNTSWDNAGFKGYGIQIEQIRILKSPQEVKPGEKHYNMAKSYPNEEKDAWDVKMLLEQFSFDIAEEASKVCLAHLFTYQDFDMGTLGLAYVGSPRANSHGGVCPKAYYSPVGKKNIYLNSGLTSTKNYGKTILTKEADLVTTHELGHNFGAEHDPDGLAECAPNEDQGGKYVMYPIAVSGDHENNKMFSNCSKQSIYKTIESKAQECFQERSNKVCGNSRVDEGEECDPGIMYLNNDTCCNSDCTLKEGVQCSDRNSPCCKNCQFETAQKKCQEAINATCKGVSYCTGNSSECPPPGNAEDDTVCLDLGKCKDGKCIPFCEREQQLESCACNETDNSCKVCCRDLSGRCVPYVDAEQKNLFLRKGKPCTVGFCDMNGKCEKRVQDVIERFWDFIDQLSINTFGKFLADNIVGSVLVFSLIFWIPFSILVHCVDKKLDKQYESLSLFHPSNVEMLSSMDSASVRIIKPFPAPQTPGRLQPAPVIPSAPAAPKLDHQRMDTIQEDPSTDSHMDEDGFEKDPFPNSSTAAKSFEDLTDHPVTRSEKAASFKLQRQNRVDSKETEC
Sequence of Cytochrome P450 3A4 (P08684 whole entry, the tested form may be a part): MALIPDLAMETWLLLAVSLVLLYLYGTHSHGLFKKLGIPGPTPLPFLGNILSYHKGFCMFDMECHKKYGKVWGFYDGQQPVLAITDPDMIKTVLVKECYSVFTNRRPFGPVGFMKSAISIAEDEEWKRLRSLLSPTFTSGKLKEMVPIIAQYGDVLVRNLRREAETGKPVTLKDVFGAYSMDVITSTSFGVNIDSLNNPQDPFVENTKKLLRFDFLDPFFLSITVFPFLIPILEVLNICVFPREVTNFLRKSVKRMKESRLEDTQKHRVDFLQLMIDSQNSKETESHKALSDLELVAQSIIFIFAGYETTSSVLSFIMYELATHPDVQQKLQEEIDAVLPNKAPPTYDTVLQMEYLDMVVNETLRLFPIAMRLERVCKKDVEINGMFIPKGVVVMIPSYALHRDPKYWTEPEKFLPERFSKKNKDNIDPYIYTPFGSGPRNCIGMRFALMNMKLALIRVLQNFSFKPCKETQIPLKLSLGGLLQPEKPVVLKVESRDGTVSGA

For the molecule `C[C@@H]1[C@](C)(c2ccccc2)[C@]1(NS(=O)(=O)N1CCc2c(nc3cc(F)ccn23)C1)C(=O)O`, the “inhibition (INH)” value at Cytochrome P450 3A4, at Cytochrome P450 2D6 and against Cytochrome P450 1A2 was “Not Active” each time. The IC50 in series [1] was above 10 µM; at Interstitial collagenase it was above 10 µM; on Stromelysin-1 it was 9.6 µM; at Collagenase 3 it was above 10 µM. Besides, the Vd in series [2] amounted to 0.25 L/kg. The clearance in series [3] is 1 mL/min/kg. Also, the half-life in series [4] is 4 h. The concentration in [5] peaked (Cmax) at 54.1 µM. In series [6], the bioavailability was found to be 103%.

One may read the IC50 as the concentration needed to halve the response being measured. Broadly, the clearance is a measure of how efficiently the substance is removed, as volume per time. A lower clearance goes with inefficient removal. By half-life is commonly meant the time in which the quantity being followed falls by half. Broadly, the Cmax is the highest concentration seen after dosing.
